Data: ChEMBL document CHEMBL2406974, “Xanthone glycoside constituents of Swertia kouitchensis with α-glucosidase inhibitory activity” (J Nat Prod, 2013)

Assay: Inhibition of Saccharomyces cerevisiae alpha-glucosidase using p-nitrophenyl-alpha-D-glucopyranoside as substrate preincubated for 15 mins
Method in brief: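 Yeast enzyme at 0.6 U/mL in 0.1 M potassium phosphate buffer, pH 6.8. It was preincubated at 37 °C with test compound in water containing 0.5% DMSO. The reaction was started with 5.0 mM PNPG solution in the same buffer and incubated at 37 °C. It was stopped with 0.2 M Na2CO3 in phosphate buffer. Released p-nitrophenol was read at 405 nm, with IC50 as the output.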

IC50 | SMILES
1500 µM | COc1cc(O[C@@H]2O[C@H](CO[C@@H]3OC[C@@H](O)[C@H](O)[C@H]3O)[C@@H](O)[C@H](O)[C@H]2O)c2c(=O)c3c(OC)c(O)ccc3oc2c1OC
383 µM | COc1cc(O[C@@H]2O[C@H](CO[C@@H]3OC[C@@H](O)[C@H](O)[C@H]3O)[C@@H](O)[C@H](O)[C@H]2O)c2c(=O)c3c(OC)c(OC)ccc3oc2c1OC
701 µM | COc1cc(O[C@@H]2O[C@H](CO)[C@@H](O)[C@H](O)[C@H]2O)c2c(=O)c3c(OC)c(O)ccc3oc2c1O
360 µM | COc1cc(O[C@@H]2O[C@H](CO[C@@H]3OC[C@@H](O)[C@H](O)[C@H]3O)[C@@H](O)[C@H](O)[C@H]2O)c2c(=O)c3c(OC)ccc(OC)c3oc2c1
371 µM | COc1cc(O[C@@H]2O[C@H](CO[C@@H]3OC[C@@H](O)[C@H](O)[C@H]3O)[C@@H](O)[C@H](O)[C@H]2O)c2c(=O)c3c(OC)c(OC)cc(OC)c3oc2c1
184 µM | COc1ccc(O)c2c(=O)c3c(O)cc(O[C@@H]4O[C@H](CO[C@@H]5OC[C@@H](O)[C@H](O)[C@H]5O)[C@@H](O)[C@H](O)[C@H]4O)c(OC)c3oc12
956 µM | COc1cc(O[C@@H]2O[C@H](CO[C@@H]3O[C@H](CO)[C@@H](O)[C@H](O)[C@H]3O)[C@@H](O)[C@H](O)[C@H]2O)c2c(=O)c3cccc(OC)c3oc2c1
693 µM | COc1cc(O[C@@H]2O[C@H](CO[C@@H]3O[C@H](CO)[C@@H](O)[C@H](O)[C@H]3O)[C@@H](O)[C@H](O)[C@H]2O)c2c(=O)c3c(O)ccc(OC)c3oc2c1
> 1720 µM | COc1cc(O)c2c(=O)c3c(O)c(O[C@@H]4O[C@H](CO)[C@@H](O)[C@H](O)[C@H]4O[C@@H]4O[C@@H](C)[C@H](O)[C@@H](O)[C@H]4O)ccc3oc2c1
714 µM | COc1cc(O)c2c(=O)c3c(O[C@@H]4O[C@H](CO)[C@@H](O)[C@H](O)[C@H]4O)c(O[C@@H]4O[C@@H](C)[C@H](O)[C@@H](O)[C@H]4O)ccc3oc2c1
451 µM | COc1cc(O[C@@H]2O[C@H](CO[C@@H]3OC[C@@H](O)[C@H](O)[C@H]3O)[C@@H](O)[C@H](O)[C@H]2O)c2c(=O)c3c(O)c(OC)ccc3oc2c1
627 µM | C[C@H]1O[C@H](O[C@H]2[C@H](O)[C@@H](O)[C@@H](O[C@H]3[C@H](O)[C@@H](O)C(O)O[C@@H]3CO)O[C@@H]2CO)[C@H](O)[C@@H](O)[C@@H]1N[C@H]1C=C(CO)[C@@H](O)[C@H](O)[C@H]1O (some centres undefined) [ACARBOSE]
296 µM | O=c1c2cc(O)c(O)cc2oc2cc(O)c([C@@H]3O[C@H](CO)[C@@H](O)[C@H](O)[C@H]3O)c(O)c12 [MANGIFERIN]
126 µM | COc1cc(O)c2c(=O)c3c(O[C@@H]4O[C@H](CO)[C@@H](O)[C@H](O)[C@H]4O)ccc(O)c3oc2c1 [SWERTIANOLIN]
